According to ChEMBL document CHEMBL1125333, “Predictive binding of beta-carboline inverse agonists and antagonists via the CoMFA/GOLPE approach” (J Med Chem, 1992):

These molecules were tested against GABA-A receptor; anion channel (assay: In vitro binding affinity at benzodiazepine receptor of rat cerebral cortical membranes by [3H]diazepam displacement.).
Method in brief: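 Rat cerebral cortex homogenised in 50 mM Tris-HCl pH 7.4, centrifuged at 20000g at 4 °C and washed three times. Membranes incubated with drug and 2 nM [3H]diazepam (final) for 120 min at 4 °C, then filtered and washed with ice-cold buffer. Nonspecific binding measured with 10 μM flunitrazepam (final). IC50 estimated from Hill plots.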

Row | Compound | IC50 [nM]
1 | CC(C)COc1cc2c(cn1)[nH]c1ccccc12 | 93
2 | CC(C)(C)C(=O)c1cc2c3ccccc3nc-2c[nH]1 | 358
3 | Nc1cc2c(cn1)[nH]c1ccccc12 | > 25000
4 | CC(C)CCOc1cc2c3ccccc3nc-2c[nH]1 | 535
5 | CC(C)(C)COc1cc2c3ccccc3nc-2c[nH]1 | 104
6 | c1ccc(COc2cc3c4ccccc4nc-3c[nH]2)cc1 | > 1000
7 | c1ccc(CNc2cc3c(cn2)[nH]c2ccccc23)cc1 | > 1280
8 | CCC(C)Oc1cc2c3ccccc3nc-2c[nH]1 (configuration not stated) | 471

Species: Mus musculus
Experiment: Tested for convulsive activity in pentylenetetrazole injected mice
Type: functional

Row | Compound | ED50 [mg/kg]
9 | COC(=O)c1cc2c(cn1)[nH]c1ccccc12 [BETA-CCM] | 10
10 | CCOc1cc2c(cn1)[nH]c1ccccc12 | 7
11 | CCOC(=O)c1cc2c(cn1)[nH]c1ccccc12 | 3.2
12 | COc1cc2c(cn1)[nH]c1ccccc12 | 6
